Test results reported in ChEMBL document CHEMBL4024790 (J Med Chem, 2018).
Activity calls are given as the source filed them. No cut-off for these calls is given here.

Assays:
Mus musculus [1] = species: Mus musculus; test: Increase in cGMP level in CD-1 mouse brain hippocampus assessed as unbound brain concentration required to show the effect by immunoassay; type: functional
In short: (§1)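 CD-1 mice dosed SC (solution in 20% SBE-β-CD with 2 molar equivalents 1N HCl, 1 mL/kg); euthanized by focused microwave irradiation of brain; cortex, striatum, hippocampus homogenized in 0.5 N HCl, centrifuged; cyclic nucleotides in supernatant by enzyme immunoassay. Unbound brain exposure from satellite animals; dose-response and time-course data combined with linear model; one-way ANOVA with Fisher's PLSD.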

[2] = Ratio of unbound brain concentration to unbound plasma concentration in iv or sc dosed Wistar Han rat; type: ADME, organism-based; details: brain and plasma, read-out: K(p,uu,brain)
In short: (§2)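 Compound given sc to mice, iv and/or sc to rats, po to dogs and sc to monkeys; sc doses as a solution in 20% SBE-BCD + 2 molar equiv 1N HCl. Plasma, whole brain and CSF taken at matched times from 2 min to 24 h and quantified by LC-MS/MS. Fraction unbound in plasma and brain homogenate (diluted 4-fold, dilution factor 5 applied) by 6 h equilibrium dialysis against phosphate buffer at 37°C.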

Cytochrome P450 2D6 = Cytochrome P450 2D6 (Homo sapiens, UniProt P10635); test: Inhibition of recombinant human CYP2D6; type: ADME; details: recombinant enzyme
[3] = Ratio of unbound brain concentration to unbound plasma concentration in sc dosed CD-1 mouse; type: ADME, organism-based; details: brain and plasma, read-out: K(p,uu,brain); in short: as §2
Mus musculus [4] = species: Mus musculus; test: Effect on cAMP level in CD-1 mouse brain cortex by immunoassay; type: functional; in short: as §1
[5] = Cmax in beagle dog at 0.3 mg/kg, iv by LC-MS/MS analysis; type: ADME, organism-based, Canis lupus familiaris; parameters: dose 0.3 mg/kg, route intravenous; details: in vivo
In short: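 Male Wistar-Han rats given single 1 mg/kg IV; beagle dogs 0.3 mg/kg IV; solution in 20% (w/v) sulfobutyl ether β-cyclodextrin with hydrochloric acid, 1 mL/kg (rat) or 0.4 mL/kg (dog). Blood via carotid artery cannula between 2 min and 24 h into EDTA tubes; plasma analysed by LC-MS/MS with positive electrospray.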

Mus musculus [6] = species: Mus musculus; test: Increase in cGMP level in CD-1 mouse brain striatum by immunoassay; type: functional
In short: (§3)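 CD-1 mice given compound; brains fixed by focused microwave irradiation, and cortex, striatum and hippocampus dissected and homogenized in 0.5 N HCl, then centrifuged. cGMP in the supernatant measured by enzyme immunoassay. Unbound brain concentration taken from satellite animals. Dose-response and time-course data combined, and a linear Cbu–cGMP model fitted. The Cbu E50 is the projected Cbu giving a 50% rise in cGMP. Statistics by one-way ANOVA with Fisher's PLSD, p<0.05.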

[7] = Drug metabolism in dog hepatocytes assessed as 1-(7-methyl-5-(1-methyl-5-(5-(trifluoromethyl)pyridin-2-yl)-1H-pyrazol-4-yl)imidazo[1,5-f][1,2,4]triazin-4-yl)azetidin-3-ol formation at 1 to 50 uM after 1 hr by LC-MS/MS analysis; type: ADME, cell-based, Canis lupus familiaris, Hepatocyte
In short: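 Rat, dog or human liver microsomes or hepatocytes (P450 0.35–0.5 µM final) incubated with compound at 1, 10 or 50 µM in 100 mM phosphate buffer with 1 mM NADP regenerating system, 37°C for 1 h; quenched with 4 volumes acetonitrile, centrifuged, supernatant evaporated, reconstituted in 5% aqueous acetonitrile and analysed by reversed-phase LC.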

Rattus norvegicus [8] = test: Toxicity in rat assessed as effect on vasculature at 5 to 250 mg/kg/day, po up to 15 days by microscopic method; type: organism-based; details: in vivo, 360 h
Rattus norvegicus [9] = species: Rattus norvegicus; test: Toxicity in rat assessed as effect on skeletal muscle up to 1 month by microscopic method; details: in vivo
[10] = AUC (0 to infinity) in Wistar Han rat at 5 mg/kg, po administered via gavage by LC-MS/MS analysis; type: ADME, organism-based; parameters: dose 5 mg/kg, route oral, time infinity; details: in vivo
[11] = Terminal half life in beagle dog at 0.3 mg/kg, iv by LC-MS/MS analysis; type: ADME, organism-based, Canis lupus familiaris; details: in vivo, read-out: beta t1/2 (converted)
In short: (§4)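 Single iv dose to male Wistar-Han rats (1 mg/kg) or dogs (0.3 mg/kg), given as a solution in 20% (w/v) SBECD with HCl. Dose volume 1 mL/kg in rats and 0.4 mL/kg in dogs. Blood taken by carotid artery cannula from 2 min to 24 h into K2EDTA (rat) or K3EDTA (dog) tubes. Plasma analysed by LC-MS/MS with positive electrospray after acetonitrile precipitation with internal standard.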

Mus musculus [12] = species: Mus musculus; test: Increase in cGMP level in CD-1 mouse brain cortex by immunoassay; type: functional; in short: as §1
[13] = Volume of distribution at steady state in beagle dog at 0.3 mg/kg, iv by LC-MS/MS analysis; type: ADME, organism-based, Canis lupus familiaris; details: in vivo, read-out: Vdss
In short: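 Beagle dogs got a single IV dose as a solution in 20% (w/v) sulfobutyl ether β-cyclodextrin with hydrochloric acid, at 0.4 mL/kg. Blood was drawn into K3EDTA via carotid artery cannula at set times from 2 min to 24 h. Plasma was acetonitrile-precipitated with internal standard and measured by LC-MS/MS with positive electrospray, standard curve 0.61 to 1250 ng/mL.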

Rattus norvegicus [14] = test: Antipsychotic activity in Long Evans rat at 0.32 to 3.2 mg/kg, sc by conditioned avoidance responding assay; type: functional, organism-based
In short: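 Rats dosed SC at 0.32, 1.0 and 3.2 mg/kg; conditioned avoidance responding also run in combination with risperidone 0.032 mg/kg.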

[15] = AUC (0 to infinity) in beagle dog at 0.3 mg/kg, iv by LC-MS/MS analysis; type: ADME, organism-based, Canis lupus familiaris; parameters: dose 0.3 mg/kg, route intravenous, time infinity; details: in vivo
In short: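 Dogs received a single IV dose as a solution in 20% (w/v) sulfobutylether-β-cyclodextrin with hydrochloric acid, at 0.4 mL/kg. Blood was drawn by carotid artery cannula into K3EDTA at set times from 2 min to 24 h. Plasma was acetonitrile-precipitated with internal standard and run by positive-ESI LC-MS/MS against standards of 0.61–1250 ng/mL. AUC was extrapolated from time 0 to infinity.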

[16] = Terminal half life in Wistar Han rat at 1 mg/kg, iv by LC-MS/MS analysis; type: ADME, organism-based; details: in vivo, read-out: beta t1/2 (converted); in short: as §4
Cytochrome P450 1A2 = biological target: T1, Cytochrome P450 1A2 (Homo sapiens, UniProt P05177); test: Time-dependant inhibition of recombinant human CYP1A2; type: ADME; details: recombinant enzyme
T1 sequence (P05177 whole entry): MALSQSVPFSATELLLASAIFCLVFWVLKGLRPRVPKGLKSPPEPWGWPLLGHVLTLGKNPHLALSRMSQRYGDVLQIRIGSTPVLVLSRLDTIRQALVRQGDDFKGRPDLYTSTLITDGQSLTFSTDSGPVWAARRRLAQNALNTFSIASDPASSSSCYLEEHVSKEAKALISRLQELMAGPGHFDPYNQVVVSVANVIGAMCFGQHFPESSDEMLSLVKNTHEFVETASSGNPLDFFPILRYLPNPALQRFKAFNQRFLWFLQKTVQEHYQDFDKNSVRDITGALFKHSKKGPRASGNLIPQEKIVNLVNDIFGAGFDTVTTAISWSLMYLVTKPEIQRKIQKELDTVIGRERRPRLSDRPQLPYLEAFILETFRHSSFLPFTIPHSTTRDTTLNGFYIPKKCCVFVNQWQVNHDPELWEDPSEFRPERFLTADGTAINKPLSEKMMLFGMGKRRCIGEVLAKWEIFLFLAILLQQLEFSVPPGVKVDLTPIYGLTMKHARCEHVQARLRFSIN

Mus musculus [17] = species: Mus musculus; test: Increase in cGMP level in CD-1 mouse brain hippocampus assessed per nM of unbound brain concentration by immunoassay; type: functional; in short: as §3

Cytochrome P450 2D6, sequence (P10635 whole entry): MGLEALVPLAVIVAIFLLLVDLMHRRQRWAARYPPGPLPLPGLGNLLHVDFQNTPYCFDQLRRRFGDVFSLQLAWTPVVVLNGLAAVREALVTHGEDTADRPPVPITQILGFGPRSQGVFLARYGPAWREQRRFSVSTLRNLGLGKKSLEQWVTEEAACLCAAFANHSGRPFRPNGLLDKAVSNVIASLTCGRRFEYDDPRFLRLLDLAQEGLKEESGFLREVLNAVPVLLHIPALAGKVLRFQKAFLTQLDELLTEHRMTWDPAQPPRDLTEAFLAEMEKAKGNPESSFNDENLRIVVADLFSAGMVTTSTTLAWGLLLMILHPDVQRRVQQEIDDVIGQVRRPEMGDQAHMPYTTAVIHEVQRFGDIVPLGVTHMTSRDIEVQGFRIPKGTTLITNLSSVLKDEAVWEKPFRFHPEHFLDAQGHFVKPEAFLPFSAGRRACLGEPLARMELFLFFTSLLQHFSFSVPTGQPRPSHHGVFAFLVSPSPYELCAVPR

For `Cc1nc(-c2cnn(C)c2-c2ccc(C(F)(F)F)cn2)c2c(N3CCC3)ncnn12` [PF-05180999], which fEC50 (Mus musculus [1]) is on record?
The fEC50 was 116.3 nM.

And the Kp uu [2]?
Its Kp uu is 0.71.

And the “inhibition (INH)” value (Cytochrome P450 2D6)?
The value was “Not Active”.

What about the Kp uu [3] of the same molecule?
The Kp uu was 0.51.

What about the Activity (Mus musculus [4]) of the same molecule?
The Activity was “inactive”.

And the Cmax [5]?
Its Cmax is 293 ng/mL.

What about the Activity (Mus musculus [6]) of the same molecule?
The Activity was “Dose-dependent effect”.

And the Drug metabolism [7]?
The Drug metabolism was “Metabolite_Detected”.

What about the Activity (Rattus norvegicus [8]) of the same molecule?
The Activity was “Non-Toxic”.

And the Activity (Rattus norvegicus [9])?
The Activity was “Toxic”.

And the AUC(0-inf) [10]?
The AUC(0-inf) was 312 ng·h/mL.

And the half-life [11]?
Its half-life is 5 h.

And the Activity (Mus musculus [12])?
Its Activity is “Dose-dependent effect”.

And the Vd [13]?
The Vd was 2.89 L/kg.

What about the Activity (Rattus norvegicus [14]) of the same molecule?
The Activity was “inactive”.

And the AUC(0-inf) [15]?
The AUC(0-inf) was 431 ng·h/mL.

What about the half-life [16] of the same molecule?
Its half-life is 1.1 h.

What about the TDI (Cytochrome P450 1A2) of the same molecule?
Its TDI is “Not Active”.

What about the Activity (Mus musculus [17]) of the same molecule?
The Activity was 0.43%.
